Bioassay records (PubChem)
RGS4 inh = RGS4 inhibitors, primary screen, cell-based, HEK293 M3R inducible RGS4, calcium flux | Regulator of G-protein signaling 4 (Homo sapiens), P49798 | Fluo-4 calcium flux; hits give high values; triggered by carbachol at its EC20 | B-score at 10 µM | 310,000 compounds, 0.45% hits | AID 463165, 2010;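 active = B-score, a plate-corrected calcium signal, over three deviations above library mean, with baseline fluorescence within five deviations of library mean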;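 also: RGS4 expression induced by doxycycline in cells with stable M3 receptor; B-score is computed from the integrated fluorescence ratio over baseline after carbachol; higher B-score means a larger calcium signal and so more RGS4 inhibition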
Target sequence (P49798 whole entry, looked up): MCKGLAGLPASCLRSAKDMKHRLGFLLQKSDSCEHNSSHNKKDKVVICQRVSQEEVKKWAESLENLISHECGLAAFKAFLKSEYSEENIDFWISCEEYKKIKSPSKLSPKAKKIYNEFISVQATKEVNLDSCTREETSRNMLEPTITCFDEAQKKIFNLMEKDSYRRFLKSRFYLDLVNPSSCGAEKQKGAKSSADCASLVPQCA
KCC2 mod = KCC2 cotransporter modulators, thallium flux, primary screen, cell-based, HEK293 KCC2, FluoZin-2 fluorescence, MLSMR; Solute carrier family 12 member 5 (Homo sapiens), Q9H2X9; KCC2 cells, thallium flux FluoZin-2 fluorescence; 190,000 compounds, 2.2% hits; B-score of Tl+ flux slope (higher = more flux/activation; lower = inhibition) at 10 µM; AID 1456, 2008;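 active = thallium flux slope and its plate-corrected score both differing from the plate sample mean at a set confidence after two filtering rounds, in either direction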;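 also: slope of fluorescence scaled to starting intensity during 10 to 20 s after thallium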
MrgX1 agonist = agonists of human MrgX1 receptor, primary screen, HEK293 cells, Fluo-4 calcium flux; B-score at 10 µM; 310,000 compounds, 0.44% hits; Fluo-4 calcium fluorescence, agonist mode; hits give high values; Mas-related G-protein coupled receptor member X1 (Homo sapiens), Q96LB2;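 active = calcium response B-score plate-corrected fluorescence ratio at least 3 library SD, with starting fluorescence B-score inside 5 SD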
Target sequence (Q96LB2 whole entry, looked up): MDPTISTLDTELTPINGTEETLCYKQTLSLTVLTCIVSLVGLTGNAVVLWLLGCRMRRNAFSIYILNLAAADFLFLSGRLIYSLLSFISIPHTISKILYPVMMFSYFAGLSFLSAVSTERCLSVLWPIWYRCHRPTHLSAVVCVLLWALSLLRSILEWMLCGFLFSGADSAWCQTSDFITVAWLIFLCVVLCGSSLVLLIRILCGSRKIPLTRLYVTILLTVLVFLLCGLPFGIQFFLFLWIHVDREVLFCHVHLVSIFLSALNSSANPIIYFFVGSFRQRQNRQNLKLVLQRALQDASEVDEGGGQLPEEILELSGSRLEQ
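Test system: HEK293 cells stably expressing human MrgX1 receptor; Input: fifteen thousand cells per well; Dosing: compound delivered in addition one of three; Schedule: overnight seeding, then 1 h dark dye loading; Technique: Fluo-4 NW calcium fluorescence; Measure: B-scored fluorescence response ratio; Controls: positive and negative controls per plate.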
MrgX1 antag = antagonists of human MrgX1 receptor, primary screen, HEK293 cells, Fluo-4 calcium flux | Mas-related G-protein coupled receptor member X1 (Homo sapiens), Q96LB2 | BAM8-22 antagonism; hits give low values | B-score at 10 µM | 310,000 compounds, 1.3% hits | AID 588676, 2011;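 active = calcium-response B-score plate-corrected more than 3 library SD below zero, starting fluorescence within 5 deviations, no agonist response on first addition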;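 also: peak minus trough fluorescence over baseline after final BAM8-22 challenge near maximal dose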
MrgX1 allo act = positive allosteric modulators of MrgX1, primary screen, HEK293 cells, Fluo-4 calcium flux; FDSS; hits give high values; AID 588675, 2011; B-score at 10 µM; 310,000 compounds, 0.63% hits;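 active = plate-corrected calcium response at least 3 library SD above typical, normal starting fluorescence, not activating the receptor alone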;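 also: compound read alongside a low EC10 to EC30 dose of BAM8-22 agonist; peak minus trough fluorescence over baseline measured at the second addition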
RGS4 act = RGS4 potentiators or activators, primary screen, cell-based, HEK293 M3R inducible RGS4, calcium flux; carbachol calcium flux Fluo4; hits give low values; B-score at 10 µM; AID 463111, 2010; 310,000 compounds, 0.92% hits;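 active = B-score of the integrated calcium signal more than 4 SD below the library mean, with starting fluorescence not abnormally high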;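 also: negative B-score means reduced calcium response which marks RGS4 activation or potentiation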
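System – HEK293 FlpIn-TREx cells, stable M3R, doxycycline-inducible RGS4 · Reagent – ECmax carbachol challenge · Times – compound preincubation 20 min at room temperature before agonist · Technique – Fluo4 fluorescence kinetic imaging of calcium · Measure – B score of integrated Fluo4 ratio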
* = called active by the depositor; i = inactive; nt = no result shown. Rows were chosen to be rich in hits. Some 4.7% of all compounds tested hit in one or more screens of this group.

SMILES	RGS4 inh	KCC2 mod	MrgX1 agonist	MrgX1 antag	MrgX1 allo act	RGS4 act
C=CCc1cccc(C2Nc3ccccc3C(=O)N2O)c1O (centres undefined)	i	13.3*	i	i	i	i
CCCn1c(NC(=O)c2ccccc2)nc2ccccc21	i	9.93*	i	i	i	i
Cc1ccccc1SCC(=O)N/N=C/c1ccc(F)cc1	i	nt	i	i	i	i
c1ccc2c3c([nH]c2c1)C1(CCCCC1)NCC3	i	-0.593	i	i	i	i
CC(=O)Nc1ccc(S(=O)(=O)NCc2ccc(C(=O)NCCN3CCCCCC3)cc2)cc1	i	-0.501	i	-9.41*	i	i
Cc1ccc(Cl)cc1N(CC(=O)NC1CCCC1)C(=O)c1csnn1	i	nt	i	i	i	i
CC(C)c1ccc2c(c1)CCC1C(C)(CN)CCCC21C (centres undefined)	i	0.0248	45.8*	i	i	i
NS(=O)(=O)c1ccc(Nc2c([N+](=O)[O-])cncc2[N+](=O)[O-])cc1	i	nt	34.9*	i	i	i
CC(=O)NC(=S)NNC(=O)C(c1ccccc1)c1ccccc1	i	-0.672	i	i	12.1*	i
COc1cc(/C=N/Nc2nc(-c3ccc(S(=O)(=O)N(C)C)cc3)cs2)ccc1O	i	0.311	i	i	i	-7.36*
COc1ccc(CN2CCNC(=O)C2CC(=O)NC2CCCC2)c(C)c1C (centres undefined)	i	nt	i	i	i	i
CCN(CC)c1ccc(/C=C(\C#N)c2ccccn2)cc1	i	-0.553	i	-9.07*	i	i
COc1ccc(CNc2ncnc3cc(Cl)ccc23)cc1	i	-0.165	i	i	i	i
CCN(CC)CCNC(=O)c1ccc(NC(=O)Cc2cccc3ccccc23)cc1	i	nt	i	i	i	-7.52*
Cc1nn(C)c(C(=O)N/N=C/c2ccccc2)c1[N+](=O)[O-]	i	0.00651	i	i	i	-9.88*
Cc1cc(CNC(=O)Cn2nc(C)c([N+](=O)[O-])c2C)c2ccccc2n1	i	-0.155	i	i	9.36*	i
CCOC(=O)c1nn(-c2ccccc2)c2nc(-c3ccc(OC)cc3)c(C#N)c(=O)n12	i	-0.692	i	-4.93*	i	i
COc1ccc(CCNC(=O)c2cc(C(=O)c3cc(Cl)ccc3O)cn(CCc3ccc(OC)cc3)c2=O)cc1	i	-0.281	i	i	i	i
COc1ccc(OCc2cc(C(=O)N3CCCC(O)C3)no2)c2ccccc12 (centres undefined)	i	nt	i	i	i	i
COc1ccc(/C=N\NC(=O)c2ccccc2)cc1COc1ccccc1	i	nt	i	i	i	i
O=S(=O)(c1ccc(-c2ccon2)s1)N1CCN(c2ccncc2)CC1	i	0.791	53.1*	i	i	i
COc1cccc(NC(=O)COc2ccc(C(=S)N3CCN(C)CC3)cc2OC)c1	i	nt	i	i	i	i
CCCN1CCN(c2nc(-c3cccs3)nc3ccccc23)CC1	i	-0.16	i	i	i	i
CC(c1nccs1)N(C)C(=O)CCc1nnc(-c2ccc(-c3ccccc3)cc2)o1 (centres undefined)	i	-1.99	i	i	i	i
CCCCN(CCCC)C(=S)NC(=O)c1ccccc1Cl	i	64.8*	i	i	i	i
SMILES	RGS4 inh	KCC2 mod	MrgX1 agonist	MrgX1 antag	MrgX1 allo act	RGS4 act
CC(C)C[C@H](NC(=O)N1CCn2c1nc1ccccc12)C(=O)N[C@@H](C(=O)O)c1ccccc1	i	nt	i	i	i	i
O=C(NCc1ccccn1)c1nc(Cn2ccc([N+](=O)[O-])n2)no1	i	nt	i	i	i	i
CCOC(=O)C1CCN(C(=O)C2CCN(S(=O)(=O)c3cccc4nsnc34)CC2)CC1	i	nt	i	i	i	i
CCOC(=O)C1CCCN(C(=O)c2ccc3c(=O)n(Cc4ccccc4OC)c(=S)[nH]c3c2)C1 (centres undefined)	i	nt	i	i	i	i
COc1cc(-c2n[nH]c(=S)n2C(C)c2ccccc2)cc(OC)c1OC (centres undefined)	i	nt	i	i	i	i
Cc1cccc2sc(N(CCCN(C)C)C(=O)c3ccc(Cl)s3)nc12	i	1.1	i	i	i	-8.33*
CC(C)Oc1ccc(C(CC(=O)O)Cc2ccccc2)cc1 (centres undefined)	i	nt	i	i	i	i
CN(C)CCN(Cc1ccccc1)C(=O)C1CCN(c2ncnc3c2nc2n3CCCCC2)CC1	i	nt	i	i	i	i
CCOC(=O)CNc1nc(C(C)(C)C)nc2c1nnn2Cc1ccccc1	i	nt	i	i	i	i
O=c1ccc2cc3c4c(c2o1)CCCN4CCC3	i	i	i	i	i	-7.37*
Cc1cc(C)c(S(=O)(=O)N2CCOC2CNC(=O)C(=O)NCCCn2ccnc2)c(C)c1 (centres undefined)	i	0.11	i	i	i	i
Fc1cccc2sc(Nc3nnc(-c4ccccc4)o3)nc12	i	nt	i	i	i	i
N#C/C(=N\Nc1ccc(Cl)cc1)C(=O)c1ccccc1	i	-3.46*	i	i	i	i
O=C(CCN1CCC(c2ccc(Cl)s2)=N1)c1ccc(Cl)s1	i	nt	i	-4.87*	i	i
COc1ccccc1N(CC(=O)NC1CCCCC1)C(=O)CNC(=O)c1cccs1	i	nt	i	i	i	i
CCC(NC(=S)NC1CCCCC1)c1ccc(C)cc1 (centres undefined)	i	nt	i	i	i	i
CC1(NC(=O)CC[N+](C)(C)CCO)CS(=O)(=O)CC1S(=O)(=O)[O-] (centres undefined)	i	0.0164	i	-5.25*	i	i
CC1CCN(CC(C)OC(=O)c2ccc3c(c2)OCCO3)CC1 (centres undefined)	i	nt	i	i	i	-7.29*
CC1CCCC(C)N1/N=C/c1ccc(C#N)cc1 (centres undefined)	i	0.258	i	i	8.41*	i
Cc1ccc(S(=O)(=O)N2CCOC2CNC(=O)C(=O)NCCN(C)C)cc1 (centres undefined)	i	nt	i	i	i	i
